Assays:
Type in all cases: functional
Rattus norvegicus [1] = experiment: Evaluated for the prolactin inhibition at the dose 50 ug/kg administered intraperitoneally; conditions: ip
How it was run: (§1)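 Reserpinized male rats given 50 μg/kg ip; serum prolactin (ng/mL) measured by the method of Clemens et al. against vehicle controls; % inhibition from treated vs control means; mean ± SEM of 10 rats; significance versus control.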

Rattus norvegicus [2] = experiment: Evaluated for the Average turns per first 15 minutes after administration of 1 mg/kg intraperitoneally; conditions: route intraperitoneal
Rattus norvegicus [3] = experiment: Evaluated for the prolactin inhibition at the dose 50 ug/kg administered intraperitoneally (treatment); how it was run: as §1
Rattus norvegicus [4] = experiment: Evaluated for the rat turning after administration of 1 mg/kg intraperitoneally; conditions: route intraperitoneal

Row | SMILES | inhibition in vivo at 0.05 mg/kg (Rattus norvegicus [1]) [%] | Average turns/first 15 min (Rattus norvegicus [2]) | serum prolactin level (Rattus norvegicus [3]) [ng/mL] | Rat turning (Rattus norvegicus [4]) [%]
1 | CC1=C[C@@H]2c3cccc4[nH]cc(c34)C[C@H]2N(C)C1 [AGROCLAVINE] | 63 | 95 | 11.7 | 100
2 | CC1=C[C@@H]2c3ccccc3CC[C@H]2N(C)C1.O=C(O)C(=O)O [DEPYRROLO AGROCLAVINE] | 9 | 0 | 35.2 | 0
3 | C[C@@H](CO)NC(=O)C1C=C2c3ccccc3CC[C@H]2N(C)C1 (some centres undefined) [DEPYRROLO ERGONOVINE] | -24 | 0 | 28.4 | 0
4 | CCCN1C[C@H](CSC)C[C@@H]2c3ccccc3CC[C@H]21.O=C(O)C(=O)O [DEPYRROLO PERGOLIDE] | 35 | 48 | 11.6 | 67
5 | C[C@@H](CO)NC(=O)[C@@H]1C=C2c3cccc4[nH]cc(c34)C[C@H]2N(C)C1.O=C(O)/C=C\C(=O)O [ERGONOVINE MALEATE] | 36 | 0 | 11.7 | 0
6 | CCCN1C[C@H](CSC)C[C@@H]2c3cccc4[nH]cc(c34)C[C@H]21 [PERGOLIDE] | 95 | 102 | 1.6 | 100
